Assay [1] has as its system Escherichia coli. The experiment in a line: Inhibition of Escherichia coli N-acetyl-muramoyl-L-alanine amidase AmiD assessed as residual activity at 1 mM preincubated for 30 mins.
In assay [2] the test system is Escherichia coli. The experiment in a line: Inhibition of Escherichia coli N-acetyl-muramoyl-L-alanine amidase AmiD assessed as residual activity at 100 uM after 20 mins. A digest of the protocol:
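Periplasmic soluble E. coli AmiD (sAmiD, 39 nM) was preincubated with the test compound for 20 min at 30 °C in 20 mM sodium phosphate buffer containing 48 nM ZnCl₂. Residual activity was taken as the initial rate of hydrolysis of 29 µM TCT (GlcNAc-anhMurNAc-tetrapeptide) added afterwards. The reaction was stopped after 20 min with diluted H₃PO₄ and analysed by RP-HPLC.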

The test system of assay [3] is Escherichia coli. The experiment in a line: Inhibition of Escherichia coli N-acetyl-muramoyl-L-alanine amidase AmiD assessed as residual activity at 0.5 mM after 20 mins; values are per cent of control.
Assay [4] relates to Escherichia coli. The experiment in a line: Inhibition of Escherichia coli N-acetyl-muramoyl-L-alanine amidase AmiD assessed as residual activity at 1 mM after 20 mins; values are per cent of control.

The structures appear in SMILES notation. Calls of active or inactive are those of the source. The calls are words filed in the database; no cut-off is given here.

The term residual activity denotes the activity still measured, relative to the control.

In the case of `CC(=O)N[C@H]1[C@@H]2OC[C@@H](O2)[C@@H](O)[C@H]1O[C@H](C)C(=O)N[C@@H](C)C(=O)Nc1ccc([N+](=O)[O-])cc1`, the inhibition entry in the assay with Escherichia coli [1] and in the assay with Escherichia coli [2] was “inactive” each time.

On to `CC(=O)N[C@H]1[C@@H]2OC[C@@H](O2)[C@@H](O)[C@H]1O[C@H](C)C(=O)N[C@@H](C)C(=O)N[C@H](CCC(=O)Nc1ccccc1)C(=O)O`, for which the inhibition result in the assay on Escherichia coli [2] was “inactive”. Besides, the residual activity in the assay with Escherichia coli [3] was found to be 83%; with Escherichia coli [4] it was 64%.

Turning to `CC(=O)N[C@H]1[C@@H]2OC[C@@H](O2)[C@@H](OCc2ccccc2)[C@H]1O[C@H](C)C(=O)O`, the inhibition result in the assay on Escherichia coli [1] was “inactive”.

On to `CC(=O)N[C@H]1[C@@H]2OC[C@@H](O2)[C@@H](O)[C@H]1O[C@H](C)C(=O)Nc1ccc(C(C)=O)cc1`, for which the inhibition result in the assay on Escherichia coli [1] and with Escherichia coli [2] was “inactive” throughout.

Take `CC(=O)N[C@H]1[C@@H]2OC[C@@H](O2)[C@@H](O)[C@H]1O[C@H](C)C(=O)Nc1ccc(C(F)(F)F)cc1`: the inhibition result in the assay on Escherichia coli [1] and in the assay on Escherichia coli [2] was “inactive” throughout.

As to `CC(=O)N[C@H]1[C@@H]2OC[C@@H](O2)[C@@H](O)[C@H]1O[C@H](C)C(=O)Nc1ccccc1`, the inhibition entry in the assay with Escherichia coli [1] and with Escherichia coli [2] was “inactive” throughout.

(Values after ChEMBL document CHEMBL1268948, “1,6-AnhMurNAc derivatives for assay development of amidase AmiD” (Bioorg Med Chem, 2010).)
